The text below walks through data of ChEMBL document CHEMBL1926621, “New potent 5-HT(2A) receptor ligands containing an N'-cyanopicolinamidine nucleus: Synthesis and in vitro pharmacological evaluation” (Eur J Med Chem, 2012).

A word on the Ki: it is a dissociation constant, usually derived from enzyme kinetics or from competition with a known ligand. For orientation: inhibition means the drop in the measured response relative to a control, in per cent. Read a high inhibition as strong suppression.

Assay [1] has as its target T1, Adrenergic receptor alpha-1 (Rattus norvegicus, UniProt P15823+P23944+P43140).
T1 sequence (P15823 whole entry): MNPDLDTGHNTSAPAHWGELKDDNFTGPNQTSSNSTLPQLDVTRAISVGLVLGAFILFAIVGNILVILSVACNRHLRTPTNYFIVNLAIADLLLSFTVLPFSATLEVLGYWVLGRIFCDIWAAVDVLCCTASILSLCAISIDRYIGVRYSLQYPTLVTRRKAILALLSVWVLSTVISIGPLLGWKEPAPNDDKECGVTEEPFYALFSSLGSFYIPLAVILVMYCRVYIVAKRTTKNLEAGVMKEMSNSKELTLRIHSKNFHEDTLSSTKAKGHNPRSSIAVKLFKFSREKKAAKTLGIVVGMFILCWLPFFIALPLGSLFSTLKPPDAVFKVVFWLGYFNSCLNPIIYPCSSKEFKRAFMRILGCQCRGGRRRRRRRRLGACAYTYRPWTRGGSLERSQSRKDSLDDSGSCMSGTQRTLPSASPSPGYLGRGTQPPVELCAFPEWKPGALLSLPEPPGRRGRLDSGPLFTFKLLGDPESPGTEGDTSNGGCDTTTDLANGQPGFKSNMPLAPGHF
T1 sequence (P23944 whole entry): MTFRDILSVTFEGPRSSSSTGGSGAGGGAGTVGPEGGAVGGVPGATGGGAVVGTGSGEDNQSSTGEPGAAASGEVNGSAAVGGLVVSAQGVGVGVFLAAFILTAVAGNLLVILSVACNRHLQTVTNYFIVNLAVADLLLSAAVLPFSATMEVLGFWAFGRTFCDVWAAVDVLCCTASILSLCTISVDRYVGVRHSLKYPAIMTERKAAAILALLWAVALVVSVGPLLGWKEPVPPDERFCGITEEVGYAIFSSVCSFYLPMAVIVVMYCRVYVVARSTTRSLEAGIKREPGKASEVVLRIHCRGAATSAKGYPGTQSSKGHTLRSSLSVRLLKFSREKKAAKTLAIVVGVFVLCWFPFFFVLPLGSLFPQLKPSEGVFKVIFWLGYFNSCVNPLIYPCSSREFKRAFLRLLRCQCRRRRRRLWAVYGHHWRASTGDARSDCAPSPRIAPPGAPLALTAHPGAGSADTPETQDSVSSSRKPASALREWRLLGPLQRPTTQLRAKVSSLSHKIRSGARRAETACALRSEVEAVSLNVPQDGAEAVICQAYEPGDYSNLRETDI
T1 sequence (P43140 whole entry): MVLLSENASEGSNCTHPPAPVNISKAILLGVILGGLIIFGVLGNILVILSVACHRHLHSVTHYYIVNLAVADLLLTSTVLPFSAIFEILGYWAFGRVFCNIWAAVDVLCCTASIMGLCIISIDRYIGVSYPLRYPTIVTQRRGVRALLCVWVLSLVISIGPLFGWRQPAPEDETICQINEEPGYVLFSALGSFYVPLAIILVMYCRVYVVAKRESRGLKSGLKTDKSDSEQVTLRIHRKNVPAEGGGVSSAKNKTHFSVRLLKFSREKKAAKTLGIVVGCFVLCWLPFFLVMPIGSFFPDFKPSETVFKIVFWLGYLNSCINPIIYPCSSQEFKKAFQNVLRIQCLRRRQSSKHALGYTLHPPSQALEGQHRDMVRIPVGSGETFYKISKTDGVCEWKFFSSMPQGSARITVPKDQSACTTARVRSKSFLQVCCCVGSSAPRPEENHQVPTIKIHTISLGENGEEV
The experiment in a line: Displacement of [3H]prazosin from rat brain cortex adrenergic alpha1 receptor after 30 mins by liquid scintillation counting. In short, it runs like this: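 Brain cortex homogenized in 50 mM Tris-HCl pH 7.2, spun twice at 50,000 g, resuspended in Tris-HCl pH 7.4. 0.4 nM [3H]prazosin final, 10 mg fresh tissue, 30 min at 25 °C. Nonspecific binding with phentolamine. GF/B filtration. Ki by Cheng-Prusoff from six-point triplicate curves.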
Background: Loss of bound radioactivity is the signal in a displacement assay; it reports binding, not function.

Assay [2] has as its target T2, Adrenergic receptor alpha-2 (Rattus norvegicus, UniProt P22086+P19328+P22909).
T2 sequence (P22086 whole entry): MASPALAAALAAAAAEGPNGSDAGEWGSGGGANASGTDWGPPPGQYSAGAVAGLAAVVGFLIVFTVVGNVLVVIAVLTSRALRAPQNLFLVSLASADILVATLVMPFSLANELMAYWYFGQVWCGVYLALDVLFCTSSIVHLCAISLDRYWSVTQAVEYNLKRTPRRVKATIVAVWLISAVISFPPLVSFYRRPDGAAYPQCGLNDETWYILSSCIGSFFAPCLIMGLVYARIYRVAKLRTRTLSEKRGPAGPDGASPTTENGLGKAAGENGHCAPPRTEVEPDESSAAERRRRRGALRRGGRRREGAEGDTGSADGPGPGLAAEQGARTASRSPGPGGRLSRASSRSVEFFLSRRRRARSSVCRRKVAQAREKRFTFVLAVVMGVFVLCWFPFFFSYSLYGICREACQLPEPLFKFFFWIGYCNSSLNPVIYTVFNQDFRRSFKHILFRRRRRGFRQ
T2 sequence (P19328 whole entry): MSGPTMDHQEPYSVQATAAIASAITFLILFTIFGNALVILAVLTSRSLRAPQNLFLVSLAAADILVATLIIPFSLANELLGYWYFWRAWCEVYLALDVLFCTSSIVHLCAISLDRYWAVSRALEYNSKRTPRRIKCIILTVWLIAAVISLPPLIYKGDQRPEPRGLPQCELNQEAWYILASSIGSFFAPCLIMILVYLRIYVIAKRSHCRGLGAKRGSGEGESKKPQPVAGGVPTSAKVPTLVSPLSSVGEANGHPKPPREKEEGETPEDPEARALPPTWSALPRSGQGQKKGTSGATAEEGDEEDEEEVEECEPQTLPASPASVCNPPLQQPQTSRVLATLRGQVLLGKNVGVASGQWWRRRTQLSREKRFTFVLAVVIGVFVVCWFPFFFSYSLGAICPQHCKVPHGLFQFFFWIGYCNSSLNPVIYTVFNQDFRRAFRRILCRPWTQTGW
T2 sequence (P22909 whole entry): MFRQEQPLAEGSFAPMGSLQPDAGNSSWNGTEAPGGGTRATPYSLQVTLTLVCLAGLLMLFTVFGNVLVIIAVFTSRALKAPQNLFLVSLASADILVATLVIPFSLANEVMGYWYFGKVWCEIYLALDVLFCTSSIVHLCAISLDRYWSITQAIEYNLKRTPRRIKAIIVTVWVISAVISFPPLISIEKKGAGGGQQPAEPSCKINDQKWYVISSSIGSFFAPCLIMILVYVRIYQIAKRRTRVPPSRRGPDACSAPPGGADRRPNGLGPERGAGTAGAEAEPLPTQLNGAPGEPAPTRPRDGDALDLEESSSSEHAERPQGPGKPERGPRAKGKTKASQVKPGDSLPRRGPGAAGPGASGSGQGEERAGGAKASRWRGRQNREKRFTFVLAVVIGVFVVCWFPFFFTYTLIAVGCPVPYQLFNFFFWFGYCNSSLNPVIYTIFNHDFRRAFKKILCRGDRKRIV
Put plainly: Displacement of [3H]yohimbine from rat brain cortex adrenergic alpha2 receptor after 30 mins by liquid scintillation counting. In short, it runs like this:
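Cortex homogenized in 5 mM Tris-HCl, 5 mM EDTA pH 7.3, spun three times at 50,000 g, resuspended in 50 mM Tris-HCl, 0.5 mM EDTA pH 7.5. [3H]yohimbine 1 nM final, 10 mg fresh tissue, 30 min at 25 °C. Phentolamine defined nonspecific binding. Ki by Cheng-Prusoff.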

The target of assay [3] is 5-hydroxytryptamine receptor 2A (Rattus norvegicus) (UniProt P14842). Put plainly: Displacement of [3H]ketanserin from Sprague-Dawley rat brain cortex serotonin 5-HT2A receptor at 0.001 uM after 15 mins by liquid scintillation counting.
For assay [4] the target is unchanged. The experiment in a line: Displacement of [3H]ketanserin from Sprague-Dawley rat brain cortex serotonin 5-HT2A receptor at 0.00001 uM after 15 mins by liquid scintillation counting.
Assay [5] has the same target. Put plainly: Displacement of [3H]ketanserin from Sprague-Dawley rat brain cortex serotonin 5-HT2A receptor at 0.0000001 uM after 15 mins by liquid scintillation counting.
The target in assay [6] is T3, 5-hydroxytryptamine receptor 2C (Rattus norvegicus, UniProt P08909).
T3 sequence (P08909 whole entry): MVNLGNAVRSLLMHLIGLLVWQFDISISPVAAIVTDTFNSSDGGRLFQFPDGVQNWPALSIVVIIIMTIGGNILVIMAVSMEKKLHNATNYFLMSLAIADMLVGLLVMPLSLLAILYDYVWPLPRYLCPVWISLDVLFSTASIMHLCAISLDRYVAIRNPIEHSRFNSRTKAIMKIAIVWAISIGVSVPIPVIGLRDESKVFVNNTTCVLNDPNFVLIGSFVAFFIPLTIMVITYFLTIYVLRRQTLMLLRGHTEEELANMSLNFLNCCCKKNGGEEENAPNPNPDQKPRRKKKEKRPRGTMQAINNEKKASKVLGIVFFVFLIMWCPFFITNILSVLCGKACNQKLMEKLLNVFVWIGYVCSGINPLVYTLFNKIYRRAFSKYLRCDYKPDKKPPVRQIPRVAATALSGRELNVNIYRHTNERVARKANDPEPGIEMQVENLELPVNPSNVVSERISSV
Put plainly: Displacement of [3H]mesulergine from Sprague-Dawley rat brain cortex serotonin 5-HT2C receptor after 15 mins by liquid scintillation counting in presence of 5-HT2A blocker, spiperone. In short, it runs like this: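 Male Sprague-Dawley rat frontal cortex membranes (Tris-HCl/EDTA/MgCl2 pH 7.4, ascorbate, pargyline). 100 nM spiperone in all tubes to block 5-HT2A sites. Mianserin defined nonspecific binding. 15 min at 37 °C, PEI-soaked glass fibre filtration. Six compound concentrations in triplicate. Ki by Cheng-Prusoff.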

Assay [7] concerns the target 5-hydroxytryptamine receptor 2A (Rattus norvegicus, UniProt P14842). The experiment in a line: Displacement of [3H]ketanserin from Sprague-Dawley rat brain cortex serotonin 5-HT2A receptor after 15 mins by liquid scintillation counting. Conditions: read-out: Ki; call rule not given here. The method in brief: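 Male Sprague-Dawley rat frontal cortex membranes in 50 mM Tris-HCl, 0.5 mM EDTA, 10 mM MgCl2 pH 7.4, with 0.1% ascorbate and pargyline. 0.4 nM [3H]ketanserin, 5 mg wet tissue, 15 min at 37 °C. Filtered on PEI-soaked glass fibre. Six compound concentrations in triplicate. IC50 converted to Ki by Cheng-Prusoff.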

Assay [8] concerns the target T4, 5-hydroxytryptamine receptor 1A (Rattus norvegicus, UniProt P19327).
T4 sequence (P19327 whole entry): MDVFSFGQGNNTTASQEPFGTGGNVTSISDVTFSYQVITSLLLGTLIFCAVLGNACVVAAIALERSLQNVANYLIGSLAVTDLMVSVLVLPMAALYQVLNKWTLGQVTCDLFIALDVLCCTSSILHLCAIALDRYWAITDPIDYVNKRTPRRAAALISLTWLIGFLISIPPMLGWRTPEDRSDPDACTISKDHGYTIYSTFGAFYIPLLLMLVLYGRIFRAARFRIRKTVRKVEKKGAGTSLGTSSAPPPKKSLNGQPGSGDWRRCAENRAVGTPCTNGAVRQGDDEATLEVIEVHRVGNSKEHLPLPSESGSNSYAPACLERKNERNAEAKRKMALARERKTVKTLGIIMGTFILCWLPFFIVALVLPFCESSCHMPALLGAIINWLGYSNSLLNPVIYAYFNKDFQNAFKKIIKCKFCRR
The experiment in a line: Displacement of [3H]-8-OH-DPAT from Sprague-Dawley rat brain cortex serotonin 5-HT1A receptor after 30 mins by liquid scintillation counting. The following applies: read-out: Ki. The method in brief:
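Male Sprague-Dawley rat (180-220 g) cerebral cortex homogenized in 50 mM Tris-HCl pH 7.7, spun 50,000 g. [3H]-8-OH-DPAT 0.1 nM final, 30 min at 37 °C, GF/B filtration. Test compounds in ethanol or 5% DMSO, six concentrations in triplicate. IC50 by curve fitting, Ki by Cheng-Prusoff using Scatchard-derived KD.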

The next assay addresses D(1A) dopamine receptor (Rattus norvegicus, UniProt P18901). The experiment in a line: Displacement of [3H]SCH-23390 from rat corpora striatum dopamine D1 receptor after 15 mins by liquid scintillation counting. In short, it runs like this:
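Rat corpora striata homogenized in 50 mM Tris-HCl pH 7.7, spun twice at 50,000 g. Resuspended in Tris-HCl with NaCl, KCl, CaCl2, MgCl2, ascorbic acid and pargyline. 0.4 nM [3H]SCH-23390 final, 3 mg fresh tissue, 15 min at 37 °C. Nonspecific binding with piflutixol. Ki by Cheng-Prusoff from triplicate six-point curves.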

A further assay has as its target D(2) dopamine receptor (Rattus norvegicus, UniProt P61169). Put plainly: Displacement of [3H]spiperone from rat corpora striatum dopamine D2 receptor after 15 mins by liquid scintillation counting. The method in brief: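 Corpora striata membranes in Tris-HCl buffer containing NaCl, KCl, CaCl2, MgCl2, ascorbic acid and pargyline. [3H]spiperone 0.4 nM final, 3 mg fresh tissue, incubated 15 min at 37 °C. GF/B filtration, scintillation counting. Six concentrations in triplicate. IC50 converted to Ki via Cheng-Prusoff.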

A value given as a limit tells only on which side of the number the result lay.

Sequence of 5-hydroxytryptamine receptor 2A (Rattus norvegicus) (P14842 whole entry): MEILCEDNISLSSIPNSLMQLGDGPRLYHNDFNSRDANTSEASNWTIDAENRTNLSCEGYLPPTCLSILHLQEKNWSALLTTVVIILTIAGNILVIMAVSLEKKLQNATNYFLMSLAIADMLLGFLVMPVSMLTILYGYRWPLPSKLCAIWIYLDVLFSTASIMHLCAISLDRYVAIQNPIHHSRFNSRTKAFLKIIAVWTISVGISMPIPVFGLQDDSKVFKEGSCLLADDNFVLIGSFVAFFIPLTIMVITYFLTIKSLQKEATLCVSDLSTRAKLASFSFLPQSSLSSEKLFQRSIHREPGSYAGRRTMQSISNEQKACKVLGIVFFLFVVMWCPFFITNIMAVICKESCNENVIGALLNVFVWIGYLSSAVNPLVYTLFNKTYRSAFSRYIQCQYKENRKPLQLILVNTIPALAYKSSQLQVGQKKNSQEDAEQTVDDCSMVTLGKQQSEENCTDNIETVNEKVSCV
Sequence of D(2) dopamine receptor (P61169 whole entry): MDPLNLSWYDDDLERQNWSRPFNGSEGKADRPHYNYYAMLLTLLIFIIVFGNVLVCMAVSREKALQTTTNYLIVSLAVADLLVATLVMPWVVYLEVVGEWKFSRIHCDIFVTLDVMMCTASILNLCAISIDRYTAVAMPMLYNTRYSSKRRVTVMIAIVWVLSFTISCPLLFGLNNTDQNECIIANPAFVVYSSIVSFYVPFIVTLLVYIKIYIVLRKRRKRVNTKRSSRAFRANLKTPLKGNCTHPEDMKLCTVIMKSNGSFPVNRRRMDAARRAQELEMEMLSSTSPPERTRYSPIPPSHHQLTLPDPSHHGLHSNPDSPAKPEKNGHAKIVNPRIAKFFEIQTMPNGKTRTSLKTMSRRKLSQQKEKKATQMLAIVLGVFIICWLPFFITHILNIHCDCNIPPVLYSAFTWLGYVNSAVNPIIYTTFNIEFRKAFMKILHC
Sequence of D(1A) dopamine receptor (P18901 whole entry): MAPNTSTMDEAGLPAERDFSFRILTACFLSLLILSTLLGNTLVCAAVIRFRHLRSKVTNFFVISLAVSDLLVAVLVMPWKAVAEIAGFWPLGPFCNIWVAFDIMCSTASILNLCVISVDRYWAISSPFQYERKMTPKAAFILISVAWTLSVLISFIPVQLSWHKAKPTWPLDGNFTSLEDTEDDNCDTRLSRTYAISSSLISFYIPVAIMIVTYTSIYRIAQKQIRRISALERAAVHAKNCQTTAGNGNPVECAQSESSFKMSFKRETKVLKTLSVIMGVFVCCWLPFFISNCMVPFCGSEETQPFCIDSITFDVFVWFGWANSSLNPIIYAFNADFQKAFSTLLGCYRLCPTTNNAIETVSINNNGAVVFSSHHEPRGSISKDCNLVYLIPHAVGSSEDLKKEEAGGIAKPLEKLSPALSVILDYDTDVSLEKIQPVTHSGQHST
Sequence of 5-hydroxytryptamine receptor 2A (P14842 whole entry): as the sequence (P14842 whole entry) above

With `N#C/N=C(\NCCCN1CCN(c2cccc(Cl)c2)CC1)c1ccccn1`, the Ki turned out to be 174 nM in assay [1] and 1.36 µM in [2]. Moreover, the inhibition in assay [3] turned out to be 95.1%; in assay [4], 68.8%; in assay [5] it was 45.3%.
For `N#C/N=C(\NCCCN1CCN(C(=O)c2ccco2)CC1)c1ccccn1`, the inhibition constant (Ki) entry was “Not Active” in [6]; 21.5 nM in [7]; above 10 µM in [8]; “Not Active” on D(1A) dopamine receptor; “Not Active” at D(2) dopamine receptor; above 10 µM in [2].
